# Dynein transport = inhibitors of GR-EGFP nuclear translocation, primary screen, dynein cargo transport inhibitor project, imaging, high-content, 3617.4 mouse cells; test concentration mostly 20 µM; stimulated with dexamethasone, 1 µM; active compounds read low; z-score, hits read low; actives 0.47% (n = 220,000); AID 1381, 2008;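 active means plate z-score of nuclear minus cytoplasmic receptor signal below a set negative limit, without overly bright fluorescence or cell loss, cut at about -3.5 in these data, passing the limit was not always enough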;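 further: z-score of nuclear minus cytoplasmic ring GR-EGFP intensity difference per well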
#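 Also added: dexamethasone, 1.0 µM final. Medium: tet-free, stripped-serum medium. Detection: fixed, Hoechst-stained cells imaged at 10x for EGFP. Read-out: nuclear-to-cytoplasmic GR-EGFP distribution per well. Times: induction 48 h, compound 1 h, agonist 30 min.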
# T cruzi repl = inhibitors of intracellular T. cruzi growth, primary screen, luminescence, NIH3T3 host cells | T. cruzi beta-gal in NIH3T3, 90 h | inhibition, % (test concentration not listed) | actives 1.4% (n = 300,000) | AID 1885, 2009;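 active means mean inhibition across valid replicates above about 55%, limit read from the data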;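 further: signal also drops with host cell toxicity which is not excluded here; 0% = plate median of DMSO wells and 100% = zero luminescence signal; higher percent means less beta-gal luminescence so fewer parasites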
#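 System: Mouse NIH/3T3 fibroblasts infected with β-gal-expressing T. cruzi Tulahuen C4 | Quantity: NIH/3T3 cells, 5,000 per well | Reagent: 5000 reporter trypomastigotes per well | Dosing: Compound pinned at 50 nL/well, DMSO | Schedule: 3 h host attachment, then at least 90 h co-culture | Detection: GalScreen luminescence, 60 min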
# UPR XBP1 act = activators of adaptive XBP1 UPR arm, primary screen, cell-based, CHO-XBP1 luciferase reporter, luminescence, uHTS. activation, % at 20 µM. IRE1-XBP1 UPR activation; percent of tunicamycin response, DMSO as zero. actives 0.33% (n = 330,000). AID 463104, 2010;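 active means versus positive control, 20 µM dose yields 30% or more activation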;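 further: 100% = tunicamycin at 10 µg/mL and 0% = DMSO only wells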
#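 Assay system: CHO-XBP1 luciferase reporter cells; Schedule: 6 h treatment, 37 °C; Detection: glow luminescence from Steady-Glo reagent; Benchmarks: high control tunicamycin 10 µg/mL final, low control DMSO vehicle only.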
# CHOP UPR activ = activators of apoptotic CHOP UPR arm, primary screen, cell-based, CHO-CHOP luciferase reporter, luminescence, uHTS; UPR activation; percent of tunicamycin response over DMSO baseline; activation, % at 10 µM; actives 0.34% (n = 330,000);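 active means at 10 µM dose, activation of 40% or more, normalized to positive control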;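 further: 100% = tunicamycin at 10 µg/mL and 0% = DMSO alone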
#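 System: CHO-CHOP luciferase reporter cell line | Buffer or medium: F12 medium containing 10% fetal bovine serum | Doses: One dose, 10 µM in 0.5% DMSO | Times: 6 h compound exposure at 37 °C after overnight seeding | Signal: Luciferase luminescence | Read-out: % activation vs tunicamycin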
# CHOP inhibitor = inhibitors of CHOP promoter induction, primary screen, cell-based, unfolded protein response, luciferase reporter | inhibition, % at 10 µM | actives 3.8% (n = 220,000) | CHO-K1 CHOP-promoter luciferase, tunicamycin-induced, 15-18 h;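 active means compounds that reduced the stress-induced luciferase reporter signal by more than about 70% of percent inhibition, limit read from the data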;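 further: 0% = tunicamycin plus vehicle and 100% = wells without tunicamycin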
# L major viab = Leishmania major promastigote growth inhibition, primary screen | inhibition, % at 10 µM | Leishmania major promastigotes, resazurin fluorescence viability | actives 9% (n = 200,000); in the data active means inhibition above about 50%;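 further: promastigotes grown with compound for 44 hours at 28 °C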
# CHOP inh conf = retest of CHOP induction inhibitors, confirmation, cell-based | shares compounds with CHOP inhibitor | CHO-CHOP promoter luciferase reporter, tunicamycin-induced, luminescence | inhibition, % at 10 µM | actives 45% (n = 2,100) | AID 504437, 2011;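 active means mean of three repeat readings of reporter signal inhibition above a set limit, cut at about 70% in these data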;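 further: 0% = tunicamycin plus vehicle and 100% = wells lacking tunicamycin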
# UPR CHOP confirm = activators of apoptotic CHOP UPR arm, confirmation, cell-based, CHO-CHOP luciferase reporter, single concentration. shares compounds with CHOP UPR activ. CHO-CHOP cells, CHOP-luciferase reporter luminescence; percent of tunicamycin response, DMSO as zero. activation, % at 10 µM. actives 64% (n = 1,000). AID 463112, 2010; in the data active means activation above about 33%;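 further: 0% = DMSO wells and 100% = tunicamycin 10 µg/mL wells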
# XBP1 UPR conf = IRE1-XBP1 UPR arm activators, confirmation, cell-based, CHO-XBP1 luciferase reporter, luminescence, single concentration; activation, % at 20 µM; shares compounds with UPR XBP1 act; actives 63% (n = 1,000);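 active means reporter signal at least 30% of the positive control's activation in two or more of four replicate wells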;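 further: plate controls were DMSO negative control for no effect and tunicamycin 10 µg/mL positive control for full effect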
# An asterisk follows results filed as active; . = no result given. This is one part of a sample in which hits are shown more often than they occur.
SMILES,Dynein transport,T cruzi repl,UPR XBP1 act,CHOP UPR activ,CHOP inhibitor,L major viab,CHOP inh conf,UPR CHOP confirm,others
COc1ccc2nc(C)cc(SCC(=O)N/N=C/c3ccc(O)c(O)c3)c2c1,-1.5,-12,6,0,-35,15,.,.,
CC(Oc1ccccc1)C(=O)NC1CCCCCCC1 (stereo unspecified),.,7,-1,-2,.,.,.,.,
O=C(NCc1cccs1)c1ccc(N2CCCCC2)nc1,1.6,-11,30,4,13,11,.,.,XBP1 UPR conf=21
CCCCC(=O)Nc1sc2c(c1C(=O)OCC)CCC(C=O)=C2Cl,4.1,-5,33*,63*,117*,99*,-2,33*,
CCNC(=O)N1CCCC(C(=O)c2ccc(OC)c(OC)c2)C1 (stereo unspecified),-0.45,-12,-3,0,9,-5,.,.,
Cc1ccc2nsnc2c1NC(=O)c1ccc(-c2cc(Cl)ccc2Cl)o1,-0.67,19,96*,34,101*,0,62,.,XBP1 UPR conf=104*
Cc1ccccc1-n1nc(CSc2nc3ccccc3[nH]2)c(-c2ccccc2)c1N,-0.075,11,0,0,15,19,.,.,
CCOc1ccc(NS(=O)(=O)c2ccc(C(=O)NCC(c3ccc(OC)cc3)N3CCOCC3)cc2)cc1 (stereo unspecified),.,17,-1,-2,.,.,.,.,
CN(C)CCN(C(=O)CCS(=O)(=O)c1ccccc1)c1nc2c(F)cccc2s1,.,28,-2,1,.,.,.,.,
O=C(COc1ccc(/C=N/NC(=O)c2cc3ccccc3o2)cc1Cl)Nc1ccccc1,-0.09,73*,7,51*,108*,-4,46,-3,
O=C(C#Cc1ccccc1)c1cccc([N+](=O)[O-])c1,0.16,33,-6,293*,107*,22,-88,197*,
Cc1ccsc1/C=N/Nc1nc2ccccc2[nH]1,0.78,20,.,.,3,50,.,.,
CCOc1ccc(/C=C2\SC(=O)N(c3ccc(O)cc3)C2=O)cc1OC,1.7,-3,7,2,105*,.,15,.,
CN(C)S(=O)(=O)c1ccc(N2CCCC2)c(C(=O)N2CCC(C(N)=O)CC2)c1,.,-7,0,0,.,.,.,.,
C[C@H](NC(=O)C1CC(=O)N(c2ccc3c(c2)OCO3)C1)C(=O)NC1CCCCC1 (stereo partly specified),.,-9,-5,-2,.,.,.,.,
CCOC(=O)c1c(NC(C)=O)sc2c(OCC(O)CNC(C)(C)C)c(Br)ccc12 (stereo unspecified),-4.2,40,62*,1,105*,101*,62,.,XBP1 UPR conf=111*
Cc1cc(/C=N/Nc2nc(N3CCOCC3)nc(N3CCOCC3)n2)c(C)n1-c1ccccc1,-0.16,45,2,3,-7,8,.,.,
COc1ccccc1-c1cc(C(=O)Nc2cc(C)on2)no1,-0.26,8,-1,5,1,4,.,.,
c1ccc2[nH]c(NC3=NCCC3)nc2c1,-0.47,-19,0,1,-13,30,.,.,
COc1ccc(/C=C/C(=O)C2(O)CCCCC2)cc1OC,-2.4,6,-2,4,-25,41,.,.,
Cc1cccc(Cn2cc(/C=C/[N+](=O)[O-])c3ccccc32)c1,-1.2,39,53*,50*,102*,77*,-28,218*,
Cc1cc(NC(=O)CSc2ccc(-c3nc4cc(C)c(C)cc4[nH]3)cn2)no1,1.4,3,58*,4,104*,38,15,.,XBP1 UPR conf=31*
C=C(C)COc1ccc(-c2n[nH]c(C)c2Oc2ccccc2OC)c(O)c1,1.4,6,2,-1,107*,76*,115*,.,
O=C(NC(=S)Nn1cnc2c(cnn2-c2ccccc2)c1=O)c1ccc(Cl)cc1,-0.75,-4,1,3,4,-12,.,.,
Cc1onc(-c2ccccc2)c1-c1nnc(COC(=O)c2ccc(O)cc2)o1,.,.,1,0,.,.,.,.,
SMILES,Dynein transport,T cruzi repl,UPR XBP1 act,CHOP UPR activ,CHOP inhibitor,L major viab,CHOP inh conf,UPR CHOP confirm,others
S=C(Nc1ccccc1)N1CCC(Cc2ccccc2)CC1,.,19,-4,1,.,.,.,.,
CC(C)c1nnc(NC(=O)CCS(=O)(=O)c2nc(-c3cccs3)cc(C(F)(F)F)n2)s1,-1.4,-18,-6,74*,108*,6,-38,48*,
O=[N+]([O-])c1ccc(-c2nn(-c3ccccc3)cc2/C=N/n2c(-c3cccs3)n[nH]c2=S)cc1,0.7,1,41*,14,102*,.,101*,.,XBP1 UPR conf=29
Cc1ccc2nc(NC(=O)C3CCN(S(=O)(=O)c4cc([N+](=O)[O-])ccc4Cl)CC3)sc2c1,-0.19,67*,4,9,97*,99*,89*,.,
CC(C)CN(Cc1cc(=O)oc2cc3c(cc12)CCCC3)CC(C)C,0.044,-2,-2,-3,1,.,.,.,
Cc1cccc(-c2noc(CN(C(=O)/C=C/c3ccccc3Cl)C(C)C)n2)c1,-0.079,4,-1,1,45,-3,.,.,
O=c1c2c3c(sc2n2c(=S)[nH]nc2n1Cc1ccccc1)CN(Cc1ccccc1)CC3,0.6,.,.,.,.,24,.,.,
C=CCc1cccc(/C=N/NC(=O)CCCNc2ccc(C)cc2)c1O,1.9,-14,.,.,97*,-6,75*,.,
N#C/C(=C\c1ccc([N+](=O)[O-])o1)C(=O)Nc1ccc(F)cc1,-0.61,23,-4,166*,108*,3,106*,156*,
Cc1ccc(CC2CC(=O)N(CCc3ccccc3)C2=O)cc1 (stereo unspecified),-1.1,3,3,13,19,0,.,.,
COc1cccc(C(=O)Nc2cc(C)nn2-c2ccccc2)c1OC,.,3,11,-1,.,.,.,.,

# Compound activity deposited in PubChem BioAssay by several laboratories.
